Measured values from ChEMBL document CHEMBL3351470, “Synthesis and Structure-Activity Relationships of α-Amino-γ-lactone Ketolides: A Novel Class of Macrolide Antibiotics” (2014).
Values after ≈ are worked out from the molar mass of the structure shown.

Assays:
Format in all cases: functional
Streptococcus pyogenes [1] = experiment: Antibacterial activity against efflux-resistant Streptococcus pyogenes by agar microdilution method
How it was run: (§1)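 Agar microdilution MIC following NCCLS standards; strains taken from the Pliva Research Institute culture collection. Panel grouped by phenotype: erythromycin-susceptible, inducibly MLS-resistant (iMLS), constitutively MLSB-resistant and efflux-resistant (M). Azithromycin, telithromycin and cethromycin tested alongside as references. MIC reported in μg/mL.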

Streptococcus pyogenes [2] = experiment: Antibacterial activity against macrolide lincosamide- streptogramin B inducibly-resistant Streptococcus pyogenes by agar microdilution method; how it was run: as §1
Staphylococcus aureus [3] = experiment: Antibacterial activity against macrolide lincosamide- streptogramin B inducibly-resistant Staphylococcus aureus by agar microdilution method; how it was run: as §1
Staphylococcus aureus [4] = experiment: Antibacterial activity against erythromycin-susceptible Staphylococcus aureus by agar microdilution method
How it was run: (§2)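 Strains from an in-house culture collection (Pliva Research Institute). MIC determined by agar microdilution following NCCLS standards and reported in μg/mL. Erythromycin-susceptible strains are listed as Ery-S; the panel also includes inducibly resistant (iMLS), constitutively resistant (MLSB) and efflux-resistant (M) strains.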

Staphylococcus aureus [5] = experiment: Antibacterial activity against macrolide lincosamide- streptogramin B-resistant Staphylococcus aureus by agar microdilution method; how it was run: as §1
Streptococcus pneumoniae [6] = experiment: Antibacterial activity against erythromycin-susceptible Streptococcus pneumoniae by agar microdilution method; how it was run: as §2
Streptococcus pneumoniae [7] = experiment: Antibacterial activity against macrolide lincosamide- streptogramin B inducibly-resistant Streptococcus pneumoniae by agar microdilution method; how it was run: as §1
Streptococcus pneumoniae [8] = experiment: Antibacterial activity against efflux-resistant Streptococcus pneumoniae by agar microdilution method; how it was run: as §1
Streptococcus pyogenes [9] = experiment: Antibacterial activity against erythromycin-susceptible Streptococcus pyogenes by agar microdilution method; how it was run: as §2
Haemophilus influenzae = experiment: Antibacterial activity against Haemophilus influenzae by agar microdilution method; how it was run: as §2

| Structure (SMILES) | MIC (Streptococcus pyogenes [1]) [µg/mL] | MIC (Streptococcus pyogenes [2]) [µg/mL] | MIC (Staphylococcus aureus [3]) [µg/mL] | MIC (Staphylococcus aureus [4]) [µg/mL] | MIC (Staphylococcus aureus [5]) [µg/mL] | MIC (Streptococcus pneumoniae [6]) [µg/mL] | MIC (Streptococcus pneumoniae [7]) [µg/mL] | MIC (Streptococcus pneumoniae [8]) [µg/mL] | MIC (Streptococcus pyogenes [9]) [µg/mL] | MIC (Haemophilus influenzae) [µg/mL] |
| --- | --- | --- | --- | --- | --- | --- | --- | --- | --- | --- |
| CC[C@H]1OC(=O)[C@H](C)C(=O)[C@H](C)[C@@H](O[C@@H]2O[C@H](C)C[C@H](N(C)C)[C@H]2O)[C@](C)(OC)C[C@@H](C)C(=O)[C@H](C)[C@H]2C(NC(=O)CCc3ccccn3)C(=O)O[C@@]21C (some centres undefined) | 4 (≈ 5.26 µM) | 32 (≈ 42.1 µM) | 4 (≈ 5.26 µM) | 4 (≈ 5.26 µM) | > 64 | ≤ 0.125 | 2 (≈ 2.63 µM) | 2 (≈ 2.63 µM) | ≤ 0.125 | 16 (≈ 21.1 µM) |
| CC[C@H]1OC(=O)[C@H](C)C(=O)[C@H](C)[C@@H](O[C@@H]2O[C@H](C)C[C@H](N(C)C)[C@H]2O)[C@](C)(OC)C[C@@H](C)C(=O)[C@H](C)[C@H]2C(NC(=O)CCc3ccc4ccccc4c3)C(=O)O[C@@]21C (some centres undefined) | 8 (≈ 9.89 µM) | 4 (≈ 4.94 µM) | 1 (≈ 1.24 µM) | 1 (≈ 1.24 µM) | > 64 | ≤ 0.125 | 2 (≈ 2.47 µM) | 2 (≈ 2.47 µM) | ≤ 0.125 | 2 (≈ 2.47 µM) |
| CC[C@H]1OC(=O)[C@H](C)C(=O)[C@H](C)[C@@H](O[C@@H]2O[C@H](C)C[C@H](N(C)C)[C@H]2O)[C@](C)(OC)C[C@@H](C)C(=O)[C@H](C)[C@H]2C(NC(=O)CCc3cnc4ccccc4c3)C(=O)O[C@@]21C (some centres undefined) | 2 (≈ 2.47 µM) | 1 (≈ 1.23 µM) | 1 (≈ 1.23 µM) | 1 (≈ 1.23 µM) | > 64 | ≤ 0.125 | 1 (≈ 1.23 µM) | 0.5 (≈ 0.617 µM) | ≤ 0.125 | 4 (≈ 4.94 µM) |
| CC[C@H]1OC(=O)[C@H](C)C(=O)[C@H](C)[C@@H](O[C@@H]2O[C@H](C)C[C@H](N(C)C)[C@H]2O)[C@](C)(OC)C[C@@H](C)C(=O)[C@H](C)[C@H]2C(NC(=O)CCc3cnc4c(OC)cccc4c3)C(=O)O[C@@]21C (some centres undefined) | 0.25 (≈ 0.298 µM) | 0.5 (≈ 0.595 µM) | 1 (≈ 1.19 µM) | 0.5 (≈ 0.595 µM) | > 64 | ≤ 0.125 | 0.25 (≈ 0.298 µM) | 0.25 (≈ 0.298 µM) | ≤ 0.125 | 1 (≈ 1.19 µM) |
| CC[C@H]1OC(=O)[C@H](C)C(=O)[C@H](C)[C@@H](O[C@@H]2O[C@H](C)C[C@H](N(C)C)[C@H]2O)[C@](C)(OC)C[C@@H](C)C(=O)[C@H](C)[C@H]2C(NC(=O)CCc3cnc4ccc(OC)cc4c3)C(=O)O[C@@]21C (some centres undefined) | 0.5 (≈ 0.595 µM) | 0.25 (≈ 0.298 µM) | 1 (≈ 1.19 µM) | 2 (≈ 2.38 µM) | > 64 | ≤ 0.125 | 0.5 (≈ 0.595 µM) | 0.5 (≈ 0.595 µM) | ≤ 0.125 | 1 (≈ 1.19 µM) |
| CC[C@H]1OC(=O)[C@H](C)C(=O)[C@H](C)[C@@H](O[C@@H]2O[C@H](C)C[C@H](N(C)C)[C@H]2O)[C@](C)(OC)C[C@@H](C)C(=O)[C@H](C)[C@H]2C(NC(=O)/C=C/CCc3cnc4ccccc4c3)C(=O)O[C@@]21C (some centres undefined) | 4 (≈ 4.78 µM) | 8 (≈ 9.57 µM) | 2 (≈ 2.39 µM) | 2 (≈ 2.39 µM) | > 64 | ≤ 0.125 | 8 (≈ 9.57 µM) | 1 (≈ 1.2 µM) | ≤ 0.125 | 8 (≈ 9.57 µM) |
| CC[C@H]1OC(=O)[C@H](C)C(=O)[C@H](C)[C@@H](O[C@@H]2O[C@H](C)C[C@H](N(C)C)[C@H]2O)[C@](C)(OC)C[C@@H](C)C(=O)[C@H](C)[C@H]2C(NC(=O)/C=C/CCc3cnc4c(OC)cccc4c3)C(=O)O[C@@]21C (some centres undefined) | 2 (≈ 2.31 µM) | 0.5 (≈ 0.577 µM) | 1 (≈ 1.15 µM) | 1 (≈ 1.15 µM) | > 64 | ≤ 0.125 | 2 (≈ 2.31 µM) | 2 (≈ 2.31 µM) | ≤ 0.125 | 1 (≈ 1.15 µM) |
| CC[C@H]1OC(=O)[C@H](C)C(=O)[C@H](C)[C@@H](O[C@@H]2O[C@H](C)C[C@H](N(C)C)[C@H]2O)[C@](C)(OC)C[C@@H](C)C(=O)[C@H](C)[C@H]2C(NC(=O)/C=C/CCc3cnc4ccc(OC)cc4c3)C(=O)O[C@@]21C (some centres undefined) | 4 (≈ 4.62 µM) | 0.25 (≈ 0.289 µM) | 2 (≈ 2.31 µM) | 2 (≈ 2.31 µM) | > 64 | ≤ 0.125 | 8 (≈ 9.24 µM) | 4 (≈ 4.62 µM) | ≤ 0.125 | 1 (≈ 1.15 µM) |
| CC[C@H]1OC(=O)[C@H](C)C(=O)[C@H](C)[C@@H](O[C@@H]2O[C@H](C)C[C@H](N(C)C)[C@H]2O)[C@](C)(OC)C[C@@H](C)C(=O)[C@H](C)[C@H]2C(NC(=O)CCCCc3cnc4ccccc4c3)C(=O)O[C@@]21C (some centres undefined) | 16 (≈ 19.1 µM) | 8 (≈ 9.55 µM) | 2 (≈ 2.39 µM) | 1 (≈ 1.19 µM) | > 64 | ≤ 0.125 | 8 (≈ 9.55 µM) | 4 (≈ 4.77 µM) | ≤ 0.125 | 16 (≈ 19.1 µM) |
| CC[C@H]1OC(=O)[C@H](C)C(=O)[C@H](C)[C@@H](O[C@@H]2O[C@H](C)C[C@H](N(C)C)[C@H]2O)[C@](C)(OC)C[C@@H](C)C(=O)[C@H](C)[C@H]2C(NC(=O)CCCCc3cnc4c(OC)cccc4c3)C(=O)O[C@@]21C (some centres undefined) | 4 (≈ 4.61 µM) | 4 (≈ 4.61 µM) | 1 (≈ 1.15 µM) | 1 (≈ 1.15 µM) | > 64 | ≤ 0.125 | 2 (≈ 2.3 µM) | 4 (≈ 4.61 µM) | ≤ 0.125 | 16 (≈ 18.4 µM) |
| CC[C@H]1OC(=O)[C@H](C)C(=O)[C@H](C)[C@@H](O[C@@H]2O[C@H](C)C[C@H](N(C)C)[C@H]2O)[C@](C)(OC)C[C@@H](C)C(=O)[C@H](C)[C@H]2C(NC(=O)CCCCc3cnc4ccc(OC)cc4c3)C(=O)O[C@@]21C (some centres undefined) | 4 (≈ 4.61 µM) | 2 (≈ 2.3 µM) | 2 (≈ 2.3 µM) | 1 (≈ 1.15 µM) | > 64 | ≤ 0.125 | 4 (≈ 4.61 µM) | 4 (≈ 4.61 µM) | ≤ 0.125 | 8 (≈ 9.22 µM) |
| CC[C@H]1OC(=O)[C@H](C)C(=O)[C@H](C)[C@@H](O[C@@H]2O[C@H](C)C[C@H](N(C)C)[C@H]2O)[C@](C)(OC)C[C@@H](C)C(=O)[C@H](C)[C@H]2C(NC(=O)CSc3cnc4ccccc4n3)C(=O)O[C@@]21C (some centres undefined) | 0.25 (≈ 0.302 µM) | 0.25 (≈ 0.302 µM) | 0.25 (≈ 0.302 µM) | ≤ 0.125 | > 64 | ≤ 0.06 | ≤ 0.125 | 0.25 (≈ 0.302 µM) | ≤ 0.06 | 0.5 (≈ 0.603 µM) |
| CC[C@H]1OC(=O)[C@H](C)C(=O)[C@H](C)[C@@H](O[C@@H]2O[C@H](C)C[C@H](N(C)C)[C@H]2O)[C@](C)(OC)C[C@@H](C)C(=O)[C@H](C)[C@H]2C(NC(=O)CNC(=O)CSc3cnc4ccccc4n3)C(=O)O[C@@]21C (some centres undefined) | 0.5 (≈ 0.564 µM) | 1 (≈ 1.13 µM) | 0.25 (≈ 0.282 µM) | ≤ 0.125 | > 64 | 0.25 (≈ 0.282 µM) | 0.5 (≈ 0.564 µM) | 0.5 (≈ 0.564 µM) | 0.25 (≈ 0.282 µM) | 2 (≈ 2.26 µM) |
| CC[C@H]1OC(=O)[C@H](C)C(=O)[C@H](C)[C@@H](O[C@@H]2O[C@H](C)C[C@H](N(C)C)[C@H]2O)[C@](C)(OCC=Cc2cnc3ccccc3c2)C[C@@H](C)C(=O)[C@H](C)[C@H]2NC(=O)O[C@@]21C [CETHROMYCIN] | ≤ 0.125 | 1 (≈ 1.31 µM) | 0.25 (≈ 0.326 µM) | ≤ 0.125 | > 64 | ≤ 0.06 | ≤ 0.125 | – | ≤ 0.06 | 2 (≈ 2.61 µM) |
